Measurements as given in ChEMBL document CHEMBL3774355, “Quinoxalinone (Part II). Discovery of (Z)-3-(2-(pyridin-4-yl)vinyl)quinoxalinone derivates as potent VEGFR-2 kinase inhibitors” (Bioorg Med Chem, 2016).
Activity calls are given as the source filed them. No cut-off for these calls is given here.

Assays:
HeLa = test: Cytotoxicity against human HeLa cells assessed as growth inhibition after 24 hrs by MTT assay; format: functional, cell-based
Summary of the method: (§1)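 Cells seeded at 8000/well in RPMI-1640 with 10% heat-inactivated FBS and left to adhere 10 h. Compound then added in RPMI-1640 with 1% FBS and 0.1% DMSO for 24 h at 37 °C. MTT added for 4 h, formazan dissolved in DMSO, OD read at 590 nm. Inhibition calculated relative to control and zero-setting wells; IC50 derived from inhibition ratios; two experiments in triplicate.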

MCF7 = test: Cytotoxicity against human MCF7 cells assessed as growth inhibition after 24 hrs by MTT assay; format: functional, cell-based; details: MCF7, 24 h; summary of the method: as §1
K562 = test: Cytotoxicity against human K562 cells assessed as growth inhibition after 24 hrs by MTT assay; format: functional, cell-based; details: K562, 24 h; summary of the method: as §1
[1] = Cytotoxicity against human 3AO cells assessed as growth inhibition after 24 hrs by MTT assay; format: functional, cell-based; summary of the method: as §1
[2] = Cytotoxicity against human PC3 cells assessed as growth inhibition after 24 hrs by MTT assay; format: functional, cell-based; details: PC-3, 24 h; summary of the method: as §1
[3] = Cytotoxicity against human BEAS2B cells assessed as growth inhibition after 24 hrs by MTT assay; format: cell-based; details: BEAS-2B; summary of the method: as §1
[4] = molecular target: Fibroblast growth factor receptor 1 (Homo sapiens) (UniProt P11362); test: Inhibition of human recombinant FGFR1 at 1 uM after 50 mins by microtiter plate based luciferase reporter gene assay
Danio rerio [5] = species on record: Danio rerio; test: Antiangiogenic activity against transgenic zebra fish embryos expressing green fluorescence protein assessed as inhibition of intersegmental vessel formation at 100 uM after 24 hrs by confocal fluorescence microscopy; format: functional, organism-based
Summary of the method: (§2)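 Tg(flk1:GFP) embryos, dechorionated one day post-fertilization, 10 per well in 3 mL assay solution with 0.1% PTU added; compounds at 10, 50, 100 µM, 0.2% DMSO as vehicle control, vatalanib as positive control; 28 °C. ISV formation scored by confocal microscopy (50- and 100-fold) after 24 h treatment; repeated at least three times.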

[6] = molecular target: Vascular endothelial growth factor receptor 2 (Homo sapiens) (UniProt P35968); details: at 1 µM
HUVEC = test: Antiangiogenic activity against HUVEC cells assessed as inhibition of VEGF-induced tube formation after 8 hrs by microscopic analysis; format: functional, cell-based; details: Homo sapiens
Summary of the method: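 HUVECs trypsinized and seeded on Matrigel (polymerized 1 h, 37 °C) at 10^5 cells/well, incubated with compound at 0.1, 1 and 10 µg/mL for 8 h at 37 °C in CO2 until tube networks formed; Pazopanib as positive control. Morphology imaged in five random fields per well; experiment repeated 3 times.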

Danio rerio [7] = species on record: Danio rerio; test: Antiangiogenic activity against transgenic zebra fish embryos expressing green fluorescence protein assessed as inhibition of intersegmental vessel formation at 10 to 100 uM after 24 hrs by confocal fluorescence microscopy; format: functional, organism-based; summary of the method: as §2

Sequence of Fibroblast growth factor receptor 1 (Homo sapiens) (P11362 22-822 limits assumed): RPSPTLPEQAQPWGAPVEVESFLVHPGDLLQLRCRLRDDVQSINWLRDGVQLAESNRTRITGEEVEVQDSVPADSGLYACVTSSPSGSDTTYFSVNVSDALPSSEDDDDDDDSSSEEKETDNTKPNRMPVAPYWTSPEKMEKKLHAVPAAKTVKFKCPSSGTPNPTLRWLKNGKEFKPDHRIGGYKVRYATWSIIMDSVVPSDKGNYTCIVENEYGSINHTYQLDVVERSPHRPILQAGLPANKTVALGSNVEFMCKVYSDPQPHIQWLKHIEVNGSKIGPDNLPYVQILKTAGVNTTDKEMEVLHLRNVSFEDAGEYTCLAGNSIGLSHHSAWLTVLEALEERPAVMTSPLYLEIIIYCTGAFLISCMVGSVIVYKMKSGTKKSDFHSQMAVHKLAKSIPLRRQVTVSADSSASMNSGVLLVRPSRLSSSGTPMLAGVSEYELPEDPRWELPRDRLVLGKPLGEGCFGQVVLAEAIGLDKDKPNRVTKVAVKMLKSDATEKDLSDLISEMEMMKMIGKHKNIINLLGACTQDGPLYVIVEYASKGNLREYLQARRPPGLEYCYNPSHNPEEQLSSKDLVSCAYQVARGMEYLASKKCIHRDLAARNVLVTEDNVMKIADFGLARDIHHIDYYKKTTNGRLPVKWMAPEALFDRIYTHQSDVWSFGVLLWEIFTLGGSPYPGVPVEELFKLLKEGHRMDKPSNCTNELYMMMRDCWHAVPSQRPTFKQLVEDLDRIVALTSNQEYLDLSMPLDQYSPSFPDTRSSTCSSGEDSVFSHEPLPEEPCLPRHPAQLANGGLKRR
Sequence of Vascular endothelial growth factor receptor 2 (Homo sapiens) (P35968 whole entry): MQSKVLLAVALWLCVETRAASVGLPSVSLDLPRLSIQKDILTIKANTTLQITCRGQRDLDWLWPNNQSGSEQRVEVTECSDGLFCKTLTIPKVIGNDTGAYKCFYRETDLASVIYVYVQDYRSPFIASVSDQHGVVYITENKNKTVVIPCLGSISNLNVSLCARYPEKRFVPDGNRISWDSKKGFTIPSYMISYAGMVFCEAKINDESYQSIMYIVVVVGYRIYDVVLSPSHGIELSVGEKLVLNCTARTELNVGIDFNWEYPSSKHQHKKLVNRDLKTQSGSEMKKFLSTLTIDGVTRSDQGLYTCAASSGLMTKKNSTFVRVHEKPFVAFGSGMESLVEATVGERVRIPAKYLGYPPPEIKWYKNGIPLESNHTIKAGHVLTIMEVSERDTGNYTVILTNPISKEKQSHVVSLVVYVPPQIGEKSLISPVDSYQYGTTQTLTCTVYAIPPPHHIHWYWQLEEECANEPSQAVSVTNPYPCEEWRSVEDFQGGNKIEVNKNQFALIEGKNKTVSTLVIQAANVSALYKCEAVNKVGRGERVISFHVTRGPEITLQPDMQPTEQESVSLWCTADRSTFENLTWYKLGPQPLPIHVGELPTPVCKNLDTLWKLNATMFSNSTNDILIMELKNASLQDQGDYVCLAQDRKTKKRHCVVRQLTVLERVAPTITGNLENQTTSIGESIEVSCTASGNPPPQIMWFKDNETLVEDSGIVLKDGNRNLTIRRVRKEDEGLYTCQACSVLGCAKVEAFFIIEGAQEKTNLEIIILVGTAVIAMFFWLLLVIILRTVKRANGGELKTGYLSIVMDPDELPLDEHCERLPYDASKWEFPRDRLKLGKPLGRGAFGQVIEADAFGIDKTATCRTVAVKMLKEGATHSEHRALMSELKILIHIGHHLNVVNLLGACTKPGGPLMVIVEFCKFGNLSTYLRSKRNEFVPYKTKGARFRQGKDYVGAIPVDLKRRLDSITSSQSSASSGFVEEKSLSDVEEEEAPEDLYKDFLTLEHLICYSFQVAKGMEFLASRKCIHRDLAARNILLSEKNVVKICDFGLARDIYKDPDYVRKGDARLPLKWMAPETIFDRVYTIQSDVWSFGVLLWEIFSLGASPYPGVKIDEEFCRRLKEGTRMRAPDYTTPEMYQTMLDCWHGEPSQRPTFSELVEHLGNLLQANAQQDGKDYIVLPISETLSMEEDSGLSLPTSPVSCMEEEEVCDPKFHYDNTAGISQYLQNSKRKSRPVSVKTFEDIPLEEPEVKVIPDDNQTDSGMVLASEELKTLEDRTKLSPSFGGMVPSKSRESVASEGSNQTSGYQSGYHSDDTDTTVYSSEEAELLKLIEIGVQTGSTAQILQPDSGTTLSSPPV

Row | Compound | IC50 (HeLa) [µM] | IC50 (MCF7) [µM] | IC50 (K562) [µM] | IC50 [1] [µM] | IC50 [2] [µM] | IC50 [3] [µM] | inhibition [4] [%] | inhibition (Danio rerio [5]) | inhibition [6] [%] | inhibition (HUVEC) | inhibition (Danio rerio [7])
1 | Cc1ccc(NC(=O)COc2nc3ccccc3nc2/C=C\c2ccncc2)cc1 | > 100 | 60.2 | > 100 | > 100 | > 100 | > 100 |  |  |  |  | 
2 | Cc1ccc(Nc2nccc(N(C)c3ccc4c(C)n(C)nc4c3)n2)cc1S(N)(=O)=O [PAZOPANIB] | > 100 | 76.8 | 89.3 | 50.2 | > 100 | > 100 |  |  |  |  | 
3 | Cc1nc2ccccc2n(CC(=O)Nc2ccc(Cl)cc2)c1=O | > 100 | > 100 | > 100 | 40.2 | > 100 | > 100 | 0 | Active | 19 | Dose-dependent effect | 
4 | O=C(Cn1c(=O)c(/C=C\c2ccncc2)nc2ccccc21)Nc1ccccc1 | > 100 | > 100 | 55.5 | > 100 | > 100 | > 100 |  |  |  |  | 
5 | O=C(Cn1c(=O)c(/C=C\c2ccncc2)nc2ccccc21)Nc1ccc(F)cc1 | > 100 | 49 | > 100 | > 100 | 59.9 | > 100 | 2 |  | 6 | Dose-dependent effect | inactive
6 | Cc1nc2ccccc2nc1OCC(=O)Nc1ccc(Cl)cc1 | > 100 | > 100 | > 100 | > 100 | 68 | > 100 |  |  |  |  | 
7 | O=C(Cn1c(=O)c(/C=C\c2ccncc2)nc2ccccc21)Nc1ccc(Cl)c(Cl)c1 | > 100 | 47.6 | > 100 | > 100 | > 100 | > 100 | 8 |  | 56 | Dose-dependent effect | Dose-dependent effect
8 | COc1cc2nc(/C=C\c3ccncc3)c(=O)n(CC(=O)Nc3ccccc3)c2cc1OC | > 100 | > 100 | > 100 | 55.6 | > 100 | > 100 |  |  |  |  | 
9 | Cc1ccccc1NC(=O)Cn1c(=O)c(/C=C\c2ccncc2)nc2ccccc21 | > 100 | > 100 | > 100 | 69.7 | > 100 | > 100 |  |  |  |  | 
10 | Cc1nc2ccccc2n(Cc2ccc(NC(=O)c3ccc(Cl)cc3)cc2)c1=O | > 100 | 47.6 | > 100 | > 100 | 39.6 | > 100 |  |  |  |  | 
11 | O=C(COc1nc2ccccc2nc1/C=C\c1ccncc1)Nc1ccc(Cl)cc1 | > 100 | > 100 | 49.9 | > 100 | > 100 | > 100 | 0 |  | 37 | Dose-dependent effect | Active
12 | Cc1ccc(NC(=O)COc2nc3ccccc3nc2C)cc1 | 74.6 | > 100 | > 100 | > 100 | > 100 | > 100 |  |  |  |  | 
13 | O=C(Cn1c(=O)c(/C=C\c2ccncc2)nc2ccccc21)Nc1ccc(Cl)cc1 | > 100 | > 100 | 50.4 | > 100 | > 100 | > 100 | 5 |  | 44 | Dose-dependent effect | Dose-dependent effect
14 | COc1ccc(NC(=O)Cn2c(=O)c(/C=C\c3ccncc3)nc3ccccc32)cc1OC | > 100 | > 100 | 55.2 | > 100 | > 100 | > 100 |  |  |  |  | 
15 | Cc1ccc(C(=O)Nc2ccc(Cn3c(=O)c(C)nc4ccccc43)cc2)cc1 | > 100 | > 100 | > 100 | > 100 | > 100 | > 100 |  |  |  |  | 
16 | Cc1nc2ccccc2n(CC(=O)Nc2ccc(F)cc2)c1=O | 55.5 | > 100 | > 100 | > 100 | > 100 | > 100 |  |  |  |  | 
